According to ChEMBL document CHEMBL1133968, “Glutamyl-gamma-boronate inhibitors of bacterial Glu-tRNA(Gln) amidotransferase” (Bioorg Med Chem Lett, 2001):
In brackets after ≈: the same amount, converted by molar mass.

Key:
[1] = system: Escherichia coli; assay: Minimum inhibitory concentration against Escherichia coli strain SM101; assay type: functional
[2] = system: Escherichia coli; assay: Minimum inhibitory concentration against Escherichia coli strain tolC; assay type: functional
[3] = system: Enterococcus faecalis; assay: Tested for minimal growth inhibitory concentration against […] ATCC 29212; assay type: functional
[4] = biological target: T1, Aspartyl/glutamyl-tRNA(Asn/Gln) amidotransferase subunit A (Streptococcus pyogenes serotype M1, UniProt Q99YC0); assay: In vitro inhibitory concentration against Glutaminase activity of bacterial Glu-tRNA-Gln […] (Glu-AdT)
T1 sequence (Q99YC0 whole entry, looked up): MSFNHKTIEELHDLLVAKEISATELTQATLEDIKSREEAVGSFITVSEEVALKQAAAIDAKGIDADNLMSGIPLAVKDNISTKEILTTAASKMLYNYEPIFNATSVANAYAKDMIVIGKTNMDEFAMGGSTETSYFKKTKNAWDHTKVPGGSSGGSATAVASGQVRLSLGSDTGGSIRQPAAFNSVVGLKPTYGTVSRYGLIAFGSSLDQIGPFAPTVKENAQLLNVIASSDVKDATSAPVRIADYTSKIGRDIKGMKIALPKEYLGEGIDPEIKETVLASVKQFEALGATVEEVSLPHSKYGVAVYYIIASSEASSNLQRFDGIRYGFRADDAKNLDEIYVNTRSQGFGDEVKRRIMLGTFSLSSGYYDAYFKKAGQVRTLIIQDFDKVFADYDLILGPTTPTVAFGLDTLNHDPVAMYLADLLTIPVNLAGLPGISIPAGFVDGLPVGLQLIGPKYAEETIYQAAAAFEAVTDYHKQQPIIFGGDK
Summary of the method: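 S. pyogenes Glu-AdT, glutaminase-only reaction with no ATP or tRNA. Gln at 2×Km. Inhibitor titrated over […]. Enzyme pre-incubated 15 min with inhibitor, then started with Gln. Reaction buffer was 50 mM HEPES, 25 mM MgCl₂, 15 mM KCl, 1% DMSO, pH 7. IC50 determined in duplicate.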

[5] = biological target: T1, Aspartyl/glutamyl-tRNA(Asn/Gln) amidotransferase subunit A; assay: In vitro inhibitory concentration against transferase activity of bacterial Glu-tRNA-Gln […] (Glu-AdT)
Summary of the method: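 S. pyogenes Glu-AdT, Gln-dependent transferase reaction. Substrates were Glu-tRNAGln at >10×Km, ATP at 2×Km and Gln at 0.5×Km. Inhibitor titrated over […]. Enzyme pre-incubated 15 min with inhibitor, Glu-tRNAGln and ATP, then started with Gln. Buffer was 50 mM HEPES, 25 mM MgCl₂, 15 mM KCl, 1% DMSO, pH 7. IC50 determined in duplicate.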

[6] = system: Helicobacter pylori; assay: Tested for minimal growth inhibitory concentration against Helicobacter pylori ATCC 43629; assay type: functional
Summary of the method: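 Broth dilution in Brain–Heart Infusion broth with 0.25% yeast extract and 10% horse serum. Inoculum was 6×10⁵ CFU per well, incubated 72 h at 37 °C under 10% CO₂. Highest concentration tested was 64. NCCLS-recommended control antibiotics tracked strain performance.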

[7] = system: Staphylococcus aureus; assay: Tested for minimal growth inhibitory concentration against Staphylococcus aureus ATCC 29213; assay type: functional
[8] = system: Streptococcus pyogenes; assay: Tested for minimal growth inhibitory concentration against Streptococcus pyogenes ATCC 13709; assay type: functional
[9] = Tested for mammalian cellular toxicity expressed as IC50; assay type: functional
[10] = system: Streptococcus pneumoniae; assay: Tested for minimal growth inhibitory concentration against Streptococcus pneumoniae ATCC 49619; assay type: functional
[11] = system: Staphylococcus epidermidis; assay: Tested for minimal growth inhibitory concentration against Staphylococcus epidermidis ATCC 12228; assay type: functional
[12] = system: Staphylococcus epidermidis; assay: Tested for minimal growth inhibitory concentration against Staphylococcus epidermidis ATCC 51625; assay type: functional
[13] = system: Staphylococcus aureus; assay: Tested for minimal growth inhibitory concentration against Staphylococcus aureus ATCC 25923; assay type: functional
[14] = system: Staphylococcus aureus; assay: Tested for minimal growth inhibitory concentration against Staphylococcus aureus ATCC 4330; assay type: functional
[15] = system: Staphylococcus carnosus; assay: Tested for minimal growth inhibitory concentration against Staphylococcus carnosus ATCC 51365; assay type: functional

Row | Structure (SMILES) | MIC [1] | MIC [2] | MIC [3] | IC50 [4] | IC50 [5] | MIC [6] | MIC [7] | MIC [8] | IC50 [9] | MIC [10] | MIC [11] | MIC [12] | MIC [13] | MIC [14] | MIC [15]
1 | COC(=O)[C@H](CCB1O[C@@]2(C)CCC3C[C@@]2(O1)C3(C)C)NC(=O)OCc1ccccc1 | > 64 µg/mL | > 64 µg/mL | > 64 µg/mL | > 80 µM | > 20 µM | 32 µg/mL (≈ 74.5 µM) | > 64 µg/mL | 64 µg/mL (≈ 149 µM) | > 100 µM |  |  |  |  |  | 
2 | CC1(C)C2CC[C@]3(C)OB(CCC[C@H](NC(=O)OCc4ccccc4)C(=O)O)O[C@]13C2 |  |  |  | > 80 µM | > 20 µM |  |  |  |  |  |  |  |  |  | 
3 | CC1(C)C2CC[C@]3(C)OB(CCC[C@H](N)C(=O)O)O[C@]13C2 |  |  |  | > 80 µM | > 20 µM |  |  |  |  |  |  |  |  |  | 
4 | COC(=O)[C@H](CCCB1O[C@@]2(C)CCC3C[C@@]2(O1)C3(C)C)NC(=O)OCc1ccccc1 |  |  |  | > 80 µM | > 20 µM |  |  |  |  |  |  |  |  |  | 
5 | CC1(C)C2CC[C@]3(C)OB(CC[C@H](NC(=O)OCc4ccccc4)C(=O)O)O[C@]13C2 | > 64 µg/mL | > 64 µg/mL | > 64 µg/mL | > 80 µM |  | > 64 µg/mL | > 64 µg/mL | > 64 µg/mL | > 100 µM |  |  |  |  |  | 
6 | CC1(C)C2CC[C@]3(C)OB(CC[C@H](NC(=O)CN)C(=O)O)O[C@]13C2 | > 64 µg/mL | > 64 µg/mL | 8 µg/mL (≈ 23.7 µM) | > 80 µM | > 20 µM |  | > 64 µg/mL | > 64 µg/mL |  | > 64 µg/mL |  |  |  |  | 
7 | CC(C)(C)OC(=O)NCCCB1O[C@@]2(C)CCC3C[C@@]2(O1)C3(C)C | 8 µg/mL (≈ 23.7 µM) | 8 µg/mL (≈ 23.7 µM) | > 64 µg/mL | > 80 µM | > 20 µM | > 64 µg/mL | > 64 µg/mL | > 64 µg/mL |  |  |  |  |  |  | 
8 | CC(C)(C)OC(=O)[C@@H](N)CCB1O[C@@]2(C)CCC3C[C@@]2(O1)C3(C)C | 8 µg/mL (≈ 23.7 µM) | 8 µg/mL (≈ 23.7 µM) | > 64 µg/mL | > 80 µM |  | > 64 µg/mL | > 64 µg/mL | > 64 µg/mL | > 100 µM |  |  |  |  |  | 
9 | CNC(=O)CNC(=O)[C@@H](N)CCB1O[C@@]2(C)CCC3C[C@@]2(O1)C3(C)C |  |  | 16 µg/mL (≈ 45.6 µM) | 40 µM | 20 µM | 16 µg/mL (≈ 45.6 µM) | > 64 µg/mL | 8 µg/mL (≈ 22.8 µM) |  | 16 µg/mL (≈ 45.6 µM) | > 64 µg/mL | > 64 µg/mL | > 64 µg/mL | > 64 µg/mL | > 64 µg/mL
10 | CC1(C)C2CC[C@]3(C)OB(CCCN)O[C@]13C2 | > 64 µg/mL | > 64 µg/mL | > 64 µg/mL | > 80 µM | > 20 µM | > 64 µg/mL | > 64 µg/mL |  | > 100 µM |  |  |  |  |  | 
11 | CC1(C)C2CC[C@]3(C)OB(CC[C@H](N)C(=O)NS(=O)(=O)C(F)(F)F)O[C@]13C2 |  |  |  | 55 µM | 4.7 µM |  |  |  |  |  |  |  |  |  | 
12 | CN[C@@H](CCB1O[C@@]2(C)CCC3C[C@@]2(O1)C3(C)C)C(=O)O |  |  |  |  | 1.1 µM |  |  |  |  |  |  |  |  |  | 
13 | COC(=O)[C@@H](N)CCB1O[C@@]2(C)CCC3C[C@@]2(O1)C3(C)C | > 64 µg/mL | > 64 µg/mL | 4 µg/mL (≈ 13.6 µM) | 1.5 µM | 0.07 µM | 64 µg/mL (≈ 217 µM) | > 64 µg/mL | 8 µg/mL (≈ 27.1 µM) | > 100 µM | 2 µg/mL (≈ 6.78 µM) | > 64 µg/mL | > 64 µg/mL | > 64 µg/mL | > 64 µg/mL | > 64 µg/mL
14 | CC1(C)C2CC[C@]3(C)OB(CC[C@H](N)C(=O)NS(=O)(=O)c4ccc(N)cc4)O[C@]13C2 |  |  |  | > 80 µM | 10 µM |  |  |  |  |  |  |  |  |  | 
15 | CNC(=O)[C@@H](N)CCB1O[C@@]2(C)CCC3C[C@@]2(O1)C3(C)C | 64 µg/mL (≈ 218 µM) | 64 µg/mL (≈ 218 µM) | > 64 µg/mL | > 80 µM | 35 µM | > 64 µg/mL | > 64 µg/mL | 32 µg/mL (≈ 109 µM) | > 100 µM | 32 µg/mL (≈ 109 µM) |  |  |  |  | 
16 | COC(=O)[C@@H](N)CCCB1O[C@@]2(C)CCC3C[C@@]2(O1)C3(C)C |  |  |  | > 80 µM | > 20 µM |  |  |  |  |  |  |  |  |  | 
17 | COC(=O)[C@@H](N)CCB(O)O | > 64 µg/mL | > 64 µg/mL | 3 µg/mL (≈ 18.6 µM) | 1.3 µM | 0.05 µM | 32 µg/mL (≈ 199 µM) | > 64 µg/mL | 6 µg/mL (≈ 37.3 µM) | > 100 µM | 2 µg/mL (≈ 12.4 µM) | > 64 µg/mL | > 64 µg/mL | > 64 µg/mL | > 64 µg/mL | > 64 µg/mL
18 | CC(=O)N[C@@H](CCB1O[C@@]2(C)CCC3C[C@@]2(O1)C3(C)C)C(=O)O |  |  |  | > 80 µM | > 20 µM |  |  |  |  |  |  |  |  |  | 
19 | CC1(C)C2CC[C@]3(C)OB(CCC(N)CC(=O)O)O[C@]13C2 (some centres undefined) |  |  |  |  | 6.5 µM |  |  |  |  |  |  |  |  |  | 
20 | CC1(C)C2CC[C@]3(C)OB(CC[C@H](N)C(=O)NS(=O)(=O)c4ccccc4)O[C@]13C2 |  |  |  | 40 µM | 20 µM |  |  |  |  |  |  |  |  |  | 
21 | N[C@@H](CCB(O)O)C(=O)O | > 64 µg/mL | > 64 µg/mL | 8 µg/mL (≈ 54.4 µM) | 1.6 µM | 0.1 µM | 32 µg/mL (≈ 218 µM) | > 64 µg/mL | 8 µg/mL (≈ 54.4 µM) | > 100 µM | 3 µg/mL (≈ 20.4 µM) | > 64 µg/mL | > 64 µg/mL | > 64 µg/mL | > 64 µg/mL | > 64 µg/mL
